Compound activity (PubChem BioAssay)
Hits are enriched below; roughly 2.9% of the tested compounds scored in any of these assays.
APOBEC3G inh = APOBEC3G DNA deaminase inhibitors, primary screen, biochemical, fluorescence, single-stranded DNA substrate, uHTS; recombinant A3G, ssDNA deamination FAM/TAMRA fluorescence; inhibition, % at 20 µM; hit rate 0.28% among 330,000; AID 493012, 2011;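 active means inhibition of at least 40% at 20 µM, with no more than 30% in the related APOBEC3A deaminase screen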
PRMT1 inh = PRMT1 methyltransferase inhibitors, primary screen, biochemical, fluorescence polarization; Protein arginine N-methyltransferase 1 (Homo sapiens), Q99873; recombinant PRMT1, activity-based probe fluorescence polarization; inhibition, % at 2.79 µM; hit rate 1.3% among 370,000; AID 652257, 2013;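 active means inhibition above about 21% made by adding two undisclosed values, limit read from the data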
core dimer inh = inhibitors of HCV core protein dimerization, primary screen, biochemical, TR-FRET, high-throughput; hit rate 0.33% among 300,000; AID 1899, 2009; inhibition, % at 5 µM; TR-FRET GST/Flag-core106 dimerization, 1536-well;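 active means inhibition above the mean of all tested compounds plus 3 SD, set per screening campaign, cut at about 45% in these data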
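Assay system: Tagged HCV core106 pair (GST and Flag) | Buffer or medium: KF-containing HEPES buffer, pH 7.45, DTT, CHAPS, BSA | Also added: Eu donor and XL665 acceptor anti-tag antibodies | Dosing: One concentration, 5 µM, in 0.5% DMSO | Timing: 4 h at 22.5 °C | Technique: TR-FRET 671 and 617 nm emission | Repeats: Singlicate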
A3A deaminase = APOBEC3A ssDNA deaminase inhibitors, primary screen, selectivity assay for APOBEC3G inhibitor project, biochemical, FAM/TAMRA oligo cleavage fluorescence. DNA dC->dU-editing enzyme APOBEC-3A (Homo sapiens), P31941. recombinant A3A, FAM/TAMRA ssDNA deamination fluorescence. inhibition, % at 20 µM. hit rate 0.41% among 330,000. AID 493011, 2011;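 active means at least 40% inhibition at 20 µM here, with at most 30% in a related deaminase screen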
NS3 helicase inh = inhibitors of HCV NS3 helicase, primary screen, biochemical, Cy5 molecular beacon fluorescence; hit rate 0.56% among 290,000; inhibition, % at 10.9 µM; AID 1800, 2009; Hepatitis C virus NS3 helicase; NS3 helicase DNA unwinding;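 active means inhibition above the mean of all tested compounds plus 3 SD, set per campaign, cut at about 35% in these data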
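Assay system: hepatitis C virus NS3 helicase domain fragment enzyme. Also added: annealed dual-labelled DNA beacon duplex, ATP-started. Timing: 1 h reaction at 25 °C, ATP-initiated. Technique: Cy5 fluorescence at 0 and 60 min, beacon hairpin quenching. Evaluation: % inhibition of unwinding. Replication: one well per compound.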
ABHD5-PLIN5 inh = ABHD5-PLIN5 interaction inhibitors, primary screen, cell lysate, split luciferase complementation, luminescence; Split G. princeps luciferase complementation, 4 h; hit rate 0.78% among 360,000; Perilipin-5 (Homo sapiens) + 1-acylglycerol-3-phosphate O-acyltransferase ABHD5 (Homo …; inhibition, % at 4 µM;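 active means inhibition above the mean inhibition across every tested compound plus 3 SD, cut at about 22% in these data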
Target sequence (Q00G26 whole entry, looked up): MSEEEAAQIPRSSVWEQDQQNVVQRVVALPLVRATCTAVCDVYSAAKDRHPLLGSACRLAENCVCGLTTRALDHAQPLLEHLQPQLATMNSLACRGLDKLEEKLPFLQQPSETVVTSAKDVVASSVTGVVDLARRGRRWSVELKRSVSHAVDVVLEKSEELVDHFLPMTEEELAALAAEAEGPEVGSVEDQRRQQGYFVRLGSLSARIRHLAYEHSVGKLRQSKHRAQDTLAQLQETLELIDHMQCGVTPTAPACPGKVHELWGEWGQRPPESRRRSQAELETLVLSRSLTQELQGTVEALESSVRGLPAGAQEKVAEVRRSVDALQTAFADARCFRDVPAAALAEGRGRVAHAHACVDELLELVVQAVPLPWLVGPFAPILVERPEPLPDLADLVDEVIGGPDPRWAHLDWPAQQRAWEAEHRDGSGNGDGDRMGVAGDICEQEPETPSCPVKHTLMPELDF
Target sequence (Q8WTS1 whole entry, looked up): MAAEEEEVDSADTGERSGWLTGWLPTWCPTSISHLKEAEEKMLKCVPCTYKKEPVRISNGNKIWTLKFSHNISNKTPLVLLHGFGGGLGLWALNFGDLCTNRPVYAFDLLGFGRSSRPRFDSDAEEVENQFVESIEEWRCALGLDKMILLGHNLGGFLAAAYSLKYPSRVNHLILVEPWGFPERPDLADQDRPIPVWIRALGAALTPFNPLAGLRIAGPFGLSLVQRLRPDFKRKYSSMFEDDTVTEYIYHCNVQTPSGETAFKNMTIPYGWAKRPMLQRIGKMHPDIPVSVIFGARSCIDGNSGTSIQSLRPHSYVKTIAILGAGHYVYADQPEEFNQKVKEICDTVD
Large screens that a line does not name were inactive; ! = a repeat was not active.

O=C1Nc2ccccc2C1C(C[N+](=O)[O-])c1ccccn1 (stereo not drawn)	none
COc1ccc(C(=O)Nc2ccc(O)c3ccccc23)cc1OC	none (no result: NS3 helicase inh)
COCCCNc1c2c3c(cccc3[nH]c1=O)C(=O)c1ccccc1-2	PRMT1 inh active
Cc1ccc(-n2[nH]c(C)c(C=Nc3cc(C)ccn3)c2=O)cc1	none
COc1ccccc1C(CNC(=O)c1cccc(S(=O)(=O)N2c3ccccc3CC2C)c1)N(C)C (stereo not drawn)	ABHD5-PLIN5 inh 23 (no result: APOBEC3G inh, core dimer inh, A3A deaminase, NS3 helicase inh)
Cc1ccc(OCC(=O)c2ccc(Cl)s2)c([N+](=O)[O-])n1	PRMT1 inh 24, core dimer inh 57
N#Cc1c(SCC(N)=O)nc2c(c1-c1ccncc1)CCCC2	none
CC1(C)CC(NNCCC#N)=CC(=[N+]2CCCC2)C1	none
CCOC(=O)c1c(C)oc2c1c(C=NCc1ccccn1)c(O)c1ccccc12	PRMT1 inh 21 (no result: APOBEC3G inh, core dimer inh, A3A deaminase)
N#CC(C#N)=C1C=CC=CN1/C(=C\c1ccco1)C(=O)c1ccc(Br)cc1	ABHD5-PLIN5 inh 92 (no result: APOBEC3G inh, A3A deaminase)
CCC(/C=C1\Sc2ccc(OC)cc2N1CC)=C\c1sc2ccc(OC)cc2[n+]1CCCS(=O)(=O)[O-]	PRMT1 inh 61.2
Cc1ccc(C2C(C=Nc3c(C)n(C)n(-c4ccccc4)c3=O)=C(c3ccccc3)Oc3ccccc32)cc1 (stereo not drawn)	core dimer inh 46
C=CCOC(=O)c1cc(-c2ccc(/C=C3\C(=O)NC(=O)C(C#N)=C3C)o2)ccc1Cl	PRMT1 inh 25 (no result: APOBEC3G inh, core dimer inh, A3A deaminase)
CCN1C(=O)CC(Sc2ccccc2C(=O)O)C1=O (stereo not drawn)	none
Fc1ccccc1/C=N/n1cc(-c2ccccc2)[nH]c1=S	PRMT1 inh 23.8
NS(=O)(=O)c1ccc(NNC(=O)c2ccccc2)cc1	none
COCCCNC1=C(Cl)C(=O)c2ccccc2C1=O	none
C[C@@H]1O[C@@H](O[C@@H]2[C@@H](O)[C@H](OCCc3ccc(O)c(O)c3)O[C@H](CO)[C@H]2OC(=O)/C=C/c2ccc(O)c(O)c2)[C@H](O)[C@H](O)[C@H]1O	PRMT1 inh 25 (no result: core dimer inh, NS3 helicase inh)
CC1CC(C)CN(C(=O)c2ccncc2)C1 (stereo not drawn)	none
Oc1ccc(N=Cc2ccc(-c3cccs3)s2)cc1	PRMT1 inh 37.8
CC1OC(Nc2cccc3ccccc23)C(O)C(O)C1O (stereo not drawn)	PRMT1 inh 29
CCOC(=O)c1cccc(NC(=S)NC(=O)c2cccnc2)c1	PRMT1 inh 22
Cc1ccc2nc(-c3ccc(F)cc3)c(Cc3ccccc3C(F)(F)F)n2c1	none (no result: APOBEC3G inh, core dimer inh, A3A deaminase, NS3 helicase inh)
O=C(O)Cc1cn(Cc2ccc(F)cc2)c2ccccc12	none
CCO/C(=C/c1sc2ccc(OC)cc2[n+]1CCCS(=O)(=O)[O-])CC	PRMT1 inh 76.8
N#Cc1ccc(Oc2c(Cl)cncc2Cl)cc1	none
COc1cc(Sc2ccc(C)cc2)c(OC)cc1N	PRMT1 inh 35.2
CCN1CCN(Cc2ccc(NC(=O)c3cc(NC(=O)C(=O)c4c[nH]c5ccccc45)cc(OC)c3)cc2C(F)(F)F)CC1	ABHD5-PLIN5 inh 22.4! (no result: NS3 helicase inh)
N#CC1=C(N)SC(N)=C(C#N)C1Cc1ccccc1	APOBEC3G inh 48
CCOc1ccccc1-n1c(SCC(=O)Nc2ccccc2C(=O)O)nc2ccccc2c1=O	none
CC1=C(C(=O)Nc2ccccc2C)C(c2ccc(C)o2)n2c(s/c(=C/c3ccccc3)c2=O)=N1 (stereo not drawn)	core dimer inh 48
CCOC(=O)C1=C(CSc2nc3c(cc2C#N)CN(C)CC3)OC(N)=C(C#N)C1c1ccc(Cl)cc1 (stereo not drawn)	core dimer inh 57
COc1ccc(C(=O)/C=C/c2ccccc2F)c(OC(=O)c2ccc([N+](=O)[O-])cc2)c1	ABHD5-PLIN5 inh 27.9
Cc1c(Cl)cccc1N1C(=O)CC(Sc2ccccc2N)C1=O (stereo not drawn)	none (no result: APOBEC3G inh, core dimer inh, A3A deaminase, NS3 helicase inh)
